How the values were obtained:
[1] = biological target: T1, 5-hydroxytryptamine receptor 1B (Rattus norvegicus, UniProt P28564); assay: Binding affinity to 5-HT1B receptors using rat cortex+striatum + globus pallidus,[3H]-5-OH-tryptamine, and serotonin for NSB
Outline: (§1)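 Membranes from rat cortex plus striatum plus globus pallidus; [3H]-5-OH-tryptamine as radioligand at roughly its KD; serotonin defines nonspecific binding. Competition binding; IC50 taken as concentration inhibiting 50% of specific binding.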

[2] = Binding affinity to 5-hydroxytryptamine 2 receptor using calf frontal cortex, [3H]- ketanserin, and spiperone for NSB; set-up: species or system Bos taurus
Outline: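 Calf frontal cortex; [3H]ketanserin near its KD; nonspecific binding with spiperone. Competition binding; IC50 = concentration inhibiting 50% of specific binding.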

[3] = biological target: T2, Serotonin 3 receptor (5HT3) (Mus musculus, UniProt Q9JHJ5+P23979); assay: Displacement of [3H]-BRC 36694 from 5-hydroxytryptamine 3 receptor in NG108-15 cells; assay type: cell-based
T2 sequence (Q9JHJ5 whole entry): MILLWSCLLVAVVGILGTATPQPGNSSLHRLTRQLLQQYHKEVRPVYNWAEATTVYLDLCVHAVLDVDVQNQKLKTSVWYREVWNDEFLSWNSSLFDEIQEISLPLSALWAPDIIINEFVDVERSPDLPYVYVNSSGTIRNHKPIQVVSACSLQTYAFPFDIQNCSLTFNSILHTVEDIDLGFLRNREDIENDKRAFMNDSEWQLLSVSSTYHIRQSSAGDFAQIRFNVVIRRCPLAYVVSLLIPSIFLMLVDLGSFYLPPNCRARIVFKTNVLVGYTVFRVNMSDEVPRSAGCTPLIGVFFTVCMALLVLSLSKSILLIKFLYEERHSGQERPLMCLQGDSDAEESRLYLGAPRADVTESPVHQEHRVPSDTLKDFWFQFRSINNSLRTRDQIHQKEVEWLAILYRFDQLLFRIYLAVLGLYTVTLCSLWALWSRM
T2 sequence (P23979 whole entry): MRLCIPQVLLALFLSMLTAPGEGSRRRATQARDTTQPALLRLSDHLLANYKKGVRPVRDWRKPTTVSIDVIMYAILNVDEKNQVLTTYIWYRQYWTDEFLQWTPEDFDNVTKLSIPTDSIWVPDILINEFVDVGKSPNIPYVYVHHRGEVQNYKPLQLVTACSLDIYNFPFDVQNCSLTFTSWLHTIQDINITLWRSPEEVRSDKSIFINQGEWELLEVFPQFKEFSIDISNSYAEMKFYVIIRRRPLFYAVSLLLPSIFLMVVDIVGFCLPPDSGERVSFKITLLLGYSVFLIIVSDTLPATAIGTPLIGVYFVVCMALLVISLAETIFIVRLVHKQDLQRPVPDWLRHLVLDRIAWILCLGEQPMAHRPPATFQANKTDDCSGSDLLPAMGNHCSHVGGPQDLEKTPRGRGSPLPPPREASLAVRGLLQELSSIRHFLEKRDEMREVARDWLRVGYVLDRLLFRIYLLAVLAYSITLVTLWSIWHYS
Outline: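 NG108-15 cells; [3H]-BRC 36694 at approximately its KD; ICS 205930 for nonspecific binding. Competition binding expressed as IC50 against specific binding.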

[4] = biological target: D(2) dopamine receptor (Bos taurus, UniProt P20288); assay: Displacement of [3H]SDZ-205-501 from Dopamine receptor D2 in calf caudate nucleus.
Chain of D(2) dopamine receptor (P20288 whole entry): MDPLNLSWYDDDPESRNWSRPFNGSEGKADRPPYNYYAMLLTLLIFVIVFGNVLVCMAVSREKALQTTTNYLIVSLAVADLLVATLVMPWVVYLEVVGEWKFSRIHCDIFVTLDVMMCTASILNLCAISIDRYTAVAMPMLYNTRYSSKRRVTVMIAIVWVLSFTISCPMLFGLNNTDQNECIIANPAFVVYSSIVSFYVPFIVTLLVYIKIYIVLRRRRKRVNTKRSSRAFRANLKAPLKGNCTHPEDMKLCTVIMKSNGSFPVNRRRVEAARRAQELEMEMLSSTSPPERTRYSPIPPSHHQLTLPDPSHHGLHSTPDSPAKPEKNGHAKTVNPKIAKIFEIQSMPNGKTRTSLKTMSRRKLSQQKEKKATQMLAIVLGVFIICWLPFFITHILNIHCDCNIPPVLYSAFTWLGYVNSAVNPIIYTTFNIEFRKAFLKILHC
Outline: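 Calf caudate nucleus; [3H]SDZ205-501 near its KD; butaclamol for nonspecific binding. Competition binding; IC50 for 50% inhibition of specific binding.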

[5] = species: Rattus norvegicus; assay: Effects of enantiomeric compound on adenylate cyclase activity in rat hippocampus; assay type: functional
Outline: (§2)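 Rat hippocampal membranes incubated 20 min at 30 °C with forskolin 10 μM, [α-32P]ATP 0.1 μM and test compound. Activity measured as conversion to [32P]cAMP (nM/mg protein/20 min), given as % of control. Mean ± standard error of three determinations in two experiments; Student's t-test versus 100%, p < 0.05.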

[6] = species: Rattus norvegicus; assay: Effects of enantiomeric compound on adenylate cyclase activity in rat hippocampus at 1 uM; assay type: functional; outline: as §2
[7] = species: Rattus norvegicus; assay: Effects of enantiomeric compound on adenylate cyclase activity in rat hippocampus at 10e-5 M; assay type: functional; outline: as §2
[8] = species: Rattus norvegicus; assay: Effects of enantiomeric compound on adenylate cyclase activity in rat hippocampus at 10e-6 M; assay type: functional; outline: as §2
[9] = species: Rattus norvegicus; assay: Effects of enantiomeric compound on adenylate cyclase activity in rat hippocampus at 10e-7 M; assay type: functional; outline: as §2
[10] = species: Rattus norvegicus; assay: Effects of enantiomeric compound on adenylate cyclase activity in rat hippocampus at 10e-8 M; assay type: functional; outline: as §2
[11] = Displacement of [3H]raclopride from Dopamine receptor […] of calf striatum; set-up: species or system Bos taurus
Outline: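 Calf striatum; [3H]raclopride at about its KD; haloperidol for nonspecific binding. Competition assay reporting IC50 (50% inhibition of specific binding).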

[12] = biological target: T3, 5-hydroxytryptamine receptor 1A (Rattus norvegicus, UniProt P19327); assay: Binding affinity to 5-hydroxytryptamine 1A receptor in rat hippocampus membranes,3H-8-OH-DPAT and buspirone for nonspecific binding (NSB); assay type: cell membranes
T3 sequence (P19327 whole entry): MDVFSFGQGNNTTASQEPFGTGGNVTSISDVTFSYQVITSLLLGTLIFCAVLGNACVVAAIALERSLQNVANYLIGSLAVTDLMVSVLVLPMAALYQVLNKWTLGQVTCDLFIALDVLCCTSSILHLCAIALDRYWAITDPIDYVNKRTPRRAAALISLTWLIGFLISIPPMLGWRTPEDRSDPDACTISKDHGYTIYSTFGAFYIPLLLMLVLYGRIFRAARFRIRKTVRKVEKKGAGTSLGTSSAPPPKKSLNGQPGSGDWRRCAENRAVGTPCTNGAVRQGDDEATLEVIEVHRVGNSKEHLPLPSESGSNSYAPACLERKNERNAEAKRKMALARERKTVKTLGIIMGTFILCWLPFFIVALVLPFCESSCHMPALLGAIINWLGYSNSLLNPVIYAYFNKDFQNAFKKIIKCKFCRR

[13] = species: Rattus norvegicus; assay: Effect of compound on Forskolin-Activated Adenylate Cyclase in Rat Hippocampi at 0 M conc; assay type: functional; outline: as §2
[14] = species: Rattus norvegicus; assay: Effect of compound on Forskolin-Activated Adenylate Cyclase in Rat Hippocampi at 10e-10 M conc; assay type: functional; outline: as §2
[15] = species: Rattus norvegicus; assay: Effect of compound on Forskolin-Activated Adenylate Cyclase in Rat Hippocampi at 10e-6 M conc; assay type: functional; outline: as §2
[16] = species: Rattus norvegicus; assay: Effect of compound on Forskolin-Activated Adenylate Cyclase in Rat Hippocampi at 10e-8 M conc (p<0.05); assay type: functional; outline: as §2
[17] = species: Rattus norvegicus; assay: Effect of compound on Forskolin-Activated Adenylate Cyclase in Rat Hippocampi at 10e-9 M conc; assay type: functional; outline: as §2
[18] = species: Rattus norvegicus; assay: Effects of enantiomeric compound on adenylate cyclase activity in rat hippocampus at 1 micro M conc; assay type: functional; outline: as §2
[19] = species: Rattus norvegicus; assay: Effect of compound on Forskolin-Activated Adenylate Cyclase in Rat Hippocampi at 10e-7 M conc; assay type: functional; outline: as §2
[20] = biological target: T3, 5-hydroxytryptamine receptor 1A; assay: Compound was evaluated for binding affinity on 5-hydroxytryptamine 1A receptor in rat hippocampus membranes,3H-8-OH-DPAT and buspirone for nonspecific binding; assay type: cell membranes
Outline: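 Rat hippocampal membranes in competition binding against [³H]-8-OH-DPAT, with the radioligand at roughly its KD. […] IC50 was taken as the concentration inhibiting 50% of specific binding.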

[21] = biological target: T1, 5-hydroxytryptamine receptor 1B; assay: Compound was evaluated for binding affinity on 5-HT1B receptors using rat cortex+striatum+ globus pallidus,[ 3H]-5-OH-tryptamine, and serotonin for NSB.; assay type: tissue-based; outline: as §1
[22] = species: Rattus norvegicus; assay: Effect of enantiomeric compound on adenylate cyclase activity in rat hippocampus at 10e-7 M; assay type: functional; outline: as §2

T1 sequence (P28564 whole entry): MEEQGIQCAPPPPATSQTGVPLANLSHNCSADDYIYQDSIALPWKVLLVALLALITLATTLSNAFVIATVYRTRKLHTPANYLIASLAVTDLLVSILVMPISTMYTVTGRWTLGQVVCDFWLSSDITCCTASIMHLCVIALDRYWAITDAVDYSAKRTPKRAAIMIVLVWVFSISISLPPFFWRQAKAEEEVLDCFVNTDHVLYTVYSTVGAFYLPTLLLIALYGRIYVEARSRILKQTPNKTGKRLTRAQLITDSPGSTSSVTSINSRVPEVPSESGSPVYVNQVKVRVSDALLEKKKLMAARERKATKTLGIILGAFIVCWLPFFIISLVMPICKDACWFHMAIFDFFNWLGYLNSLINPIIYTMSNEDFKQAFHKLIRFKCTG

| Compound | IC50 [1] [µM] | IC50 [2] [µM] | IC50 [3] [µM] | IC50 [4] [µM] | IC50 [11] [µM] | IC50 [12] [nM] | further results |
| --- | --- | --- | --- | --- | --- | --- | --- |
| COc1cccc2c1CC1(CCCN1)CO2 (stereo not drawn) | 4.4 | 71.4 | 10.2 |  |  | 298 |  |
| O=C1c2ccccc2S(=O)(=O)N1CCCCN1CCN(c2ncccn2)CC1 [IPSAPIRONE] |  | 7.5 |  |  |  |  |  |
| CCCN1CCCC12COc1cccc(O)c1C2 (stereo not drawn) | > 100 | 364 | 7.93 | 71.4 | > 1000 |  | IC50 [20]: 38.5 nM |
| O=C1CC2(CCCC2)CC(=O)N1CCCCN1CCN(c2ncccn2)CC1 [BUSPIRONE] |  | 10 |  |  | 270 |  |  |
| CCCN1CCCC12COc1cccc(OC)c1C2 (stereo not drawn) | 11 | 112 | 3.59 | 6.55 | 120 | 74.6 |  |
| CCCN1CCCCC12COc1cccc(OC)c1C2 (stereo not drawn) | 69.1 | 41.4 | 14.9 | 14.7 | 100 | 420 |  |
| CCCN1CCCC12COc1ccccc1C2 (stereo not drawn) | > 1000 | 233 | 14.5 |  |  | 1300 |  |
| COc1cccc2c1CC1(CCC(=O)N1)CO2 (stereo not drawn) | > 10 | > 100 | > 100 |  |  | 4370 |  |
| CCCN(CCC)C1COc2cccc(OC)c2C1 (stereo not drawn) |  | 60 |  |  |  |  |  |
| COc1cccc2c1CC1(CCCN1CCCCN1C(=O)CC3(CCCC3)CC1=O)CO2 (racemic) |  |  |  |  |  |  | Effect [22]: 80% |
| CCCN(CCC)C1CCc2cccc(O)c2C1 (stereo not drawn) [8-OH-DPAT] |  | 49 |  |  |  |  |  |

Continued, in another order:

| IC50 [1] [µM] | IC50 [2] [µM] | IC50 [3] [µM] | IC50 [4] [µM] | IC50 [11] [µM] | IC50 [12] [nM] | Compound | further results |
| --- | --- | --- | --- | --- | --- | --- | --- |
| 31.1 | 13.9 | 10.6 | 11.3 | 23.3 |  | COc1cccc2c1CC1(CCCN1CCCCN1C(=O)CC3(CCCC3)CC1=O)CO2 (single isomer, unassigned; (-)) | Effect [5]: 101%; Effect [6]: 101%; Effect [7]: 81%; Effect [8]: 86%; Effect [9]: 92%; Effect [10]: 98% |
| 3.8 | 5.95 | 12.5 |  |  | 178 | O=C1CC2(CCCC2)CC(=O)N1CCCCN1CCCC12COc1ccccc1C2 (stereo not drawn) |  |
| 2.7 | 67.3 | 3.97 |  |  | 101 | CCCN1CCCC12COc1cccc(OCCCCN3C(=O)CC4(CCCC4)CC3=O)c1C2 (stereo not drawn) |  |
|  | 3 |  | 0.02 |  |  | CCCN(CCCCN1C(=O)CC2(CCCC2)CC1=O)C1COc2cccc(OC)c2C1 (single isomer, unassigned; (+)) |  |
| 246 | > 100 | > 100 |  |  | 81400 | COc1cccc2c1CC1(CCCN1C(C)=O)CO2 (stereo not drawn) |  |
|  | 1 |  |  |  |  | CCCN(CCCCN1C(=O)CC2(CCCC2)CC1=O)C1COc2cccc(OC)c2C1 (stereo in doubt; 2) |  |
| 1.3 | 0.886 | 12.1 | 1.31 | 22.4 | 6.72 | COc1cccc2c1CC1(CCCN1CCCCN1C(=O)CC3(CCCC3)CC1=O)CO2 (single isomer, unassigned; (+)) | Effect [13]: 100%; Effect [14]: 97%; Effect [15]: 82%; Effect [16]: 88%; Effect [17]: 91%; Effect [5]: 98%; Effect [18]: 79%; Effect [19]: 84% |
|  | 8.39 | 66.5 | 4.3 | 38.3 | 62.8 | COc1cccc2c1CC1(CCCCN1CCCCNC(=O)c1ccc(F)cc1)CO2 (stereo not drawn) | IC50 [21]: 11.2 µM |
| > 100 | 793 | > 100 |  |  | 14200 | CCCN1C(=O)CCC12COc1cccc(OC)c1C2 (stereo not drawn) |  |
| 2.21 | 2.91 | 41.4 | 2.84 | 23.4 | 8.81 | COc1cccc2c1CC1(CCCCN1CCCCN1C(=O)CC3(CCCC3)CC1=O)CO2 (stereo not drawn) |  |
| 3.8 | 6.61 | 30.7 |  |  | 10.6 | COc1cccc2c1CC1(CCCN1CCCCN1C(=O)CC3(CCCC3)CC1=O)CO2 (stereo in doubt; 11a) |  |
|  | 5 |  |  |  |  | CCCN(CCCCN1C(=O)CC2(CCCC2)CC1=O)C1COc2cccc(OC)c2C1 (single isomer, unassigned; (-)) |  |
| 51.1 | 21.1 | 118 | 4.22 | 38 | 68 | COc1cccc2c1CC1(CCCCN1CCCCNS(=O)(=O)c1ccc(C)cc1)CO2 (stereo not drawn) |  |

Source: ChEMBL document CHEMBL1129453, “3-amino-3,4-dihydro-2H-1-benzopyran derivatives as 5-HT1A receptor ligands and potential anxiolytic agents. 2. Synthesis and quantitative structure-activity relationship studies of spiro[pyrrolidine- and piperidine-2,3'(2'H)-benzopyrans]” (J Med Chem, 1996)
